What is called pIC50 is −log10 of the IC50, conventionally taken in molar units.

Structures are written as SMILES. pIC50: −log10 of the molar value.

Experimental findings from ChEMBL document CHEMBL1955721, “Syntheses and cellular investigations of 17(3)-, 15(2)-, and 13(1)-amino acid derivatives of chlorin e(6)” (J Med Chem, 2011) are described below.

In data set [1] the test system is HEp-2. In words: Drug uptake in human Hep2 cells at 10 uM measured up to 25 hrs by […]. It counts as ADME, cell-based. To be noted: hep-2, 24 h, in the assay text read “24 hrs” for “25 hrs”. In a few lines:
(§1)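 HEp2 cells plated 7500/well and grown 48 h. Given 10 µM compound (final DMSO ≤1%, Cremophor 0.1%) for 0, 1, 2, 4, 8, 12 and 24 h. Washed with PBS and lysed in 0.25% Triton X-100. Intracellular compound read by intrinsic fluorescence (ex 355/em 650 nm) in a plate reader and normalized to cell number by CyQuant.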

Data set [2] can be described thus: Drug uptake in human Hep2 cell golgi at 10 uM after 18 hrs by fluorescence microscopic analysis. It counts as ADME, cell-based. The note with it: hep-2, 18 h. An outline of the steps:
(§2)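 HEp2 cells grown 48 h on glass-bottom wells, then exposed to 10 µM compound for 18 h. Co-stained 30 min at 37 °C with LysoSensor Green 50 nM, MitoTracker Green 250 nM, ER Tracker Blue/White 100 nM or BODIPY FL C5 ceramide. Washed three times with PBS. Organelle sites scored by fluorescence overlay microscopy as major or minor.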

Data set [3] in a line: Drug uptake in human Hep2 cell mitochondria at 10 uM after 18 hrs by fluorescence microscopic analysis. To be noted: hep-2, 18 h. It counts as ADME. An outline of the steps:
as §2

Data set [4] is described as follows: Drug uptake in human Hep2 cell endoplasmic reticulum at 10 uM after 18 hrs by fluorescence microscopic analysis. The data set is classed as ADME, cell-based. To be noted: hep-2, 18 h. An outline of the steps:
as §2

Data set [5] has as its system HEp-2. In words: Cytotoxicity against human Hep2 cells after overnight incubation followed by cells irradiated with 1 J/cm'2 light for 20 mins measured after overnight incubation by celltiter blue assay. It counts as functional, cell-based. The note with it: HEp-2, light or radiation study. An outline of the steps: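 HEp2 cells in 50:50 DMEM:AMEM with 5% FBS, passages 4–15, plated 7500/well and grown 48 h. Loaded overnight at 6.25–100 µM. Medium then swapped for one with 50 mM HEPES pH 7.2. Irradiated 20 min with a 100 W halogen lamp through a 610 nm long-pass filter (~1 J/cm2), IR cut by 10 mm water, plate on ice-water. Incubated overnight at 37 °C, then CellTiter Blue viability read.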
In general terms: Resazurin is reduced to fluorescent resorufin, in cell work by metabolically active cells.

The test system of data set [6] is HEp-2. The data set can be described thus: Cytotoxicity against human Hep2 cells under dark condition after 18 hrs by celltiter blue assay. It counts as functional, cell-based. To be noted: HEp-2, 18 h. In a few lines: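 HEp2 cells (passages 4–15) plated 7500/well and grown 48 h. Two-fold serial dilutions from 400 to 50 µM applied for 18 h in the dark. Medium replaced, then CellTiter Blue added and incubated 4 h. Untreated cells taken as 100% viable, 0.2% saponin-treated as 0%.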

Data set [7] concerns HEp-2. In words: Ratio of IC50 for cytotoxicity against human Hep2 cells under dark condition to IC50 for human Hep2 cells in presence of 1 J/cm'2 light. The data set is classed as functional.
Data set [8] in a line: Drug uptake in human Hep2 cell lysosomes at 10 uM after 18 hrs by fluorescence microscopic analysis. The data set is classed as ADME, cell-based, Lysosome. To be noted: hep-2, 18 h. In a few lines: as §2
Data set [9] has as its system HEp-2. In words: Drug uptake in human Hep2 cells at 10 uM after 24 hrs by fluorescence microscopic analysis relative to chlorin e6. The note with it: hep-2, 24 h. It counts as ADME, cell-based. An outline of the steps:
as §1

Take `C=Cc1c(C)c2cc3nc(c(CC(=O)OC)c4[nH]c(cc5nc(cc1[nH]2)C(C)=C5CC)c(C)c4C(=O)OC)[C@@H](CCC(=O)N[C@@H](CCCCN)C(=O)OC)[C@@H]3C`: the Drug uptake entry is recorded as “Active” in the data set with HEp-2 [1]; “Active” in data set [2]; “Not Active” in data set [3]; “Active” in data set [4]; “Active” in data set [8]. The results for the pIC50 with HEp-2 [5] and in the data set with HEp-2 [6] were 4.58 and under 3.40, respectively. In addition, the “Ratio IC50” value in the data set with HEp-2 [7] is over 15.3.
As to `C=Cc1c(C)c2cc3nc(c(CC(=O)N[C@@H](CC(=O)O)C(=O)O)c4[nH]c(cc5nc(cc1[nH]2)C(C)=C5CC)c(C)c4C(=O)OC)[C@@H](CCC(=O)OC)[C@@H]3C`, the Drug uptake entry with HEp-2 [1] is listed as “Active”; in [2], “Not Active”; in data set [3], “Active”; in data set [4] it was “Active”; in data set [8], “Active”. Also, the pIC50 with HEp-2 [5] is 5.40; in the data set with HEp-2 [6], 3.43. In the data set with HEp-2 [7], the “Ratio IC50” value is 93.4.
For the compound `C=Cc1c(C)c2cc3nc(c(CC(=O)N[C@@H](CCCCN)C(=O)OC)c4[nH]c(cc5nc(cc1[nH]2)C(C)=C5CC)c(C)c4C(=O)OC)[C@@H](CCC(=O)OC)[C@@H]3C`, the Drug uptake entry in data set [2] is “Active”; in data set [3], “Not Active”; in [4], “Active”; in [8], “Active”. Further, the pIC50 with HEp-2 [5] is 4.54; with HEp-2 [6], under 3.40. In addition, the “Ratio IC50” value in the data set on HEp-2 [7] was over 13.9. The “fold change (FC)” value in the data set on HEp-2 [9] is given as 18.
As to `C=Cc1c(C)c2cc3nc(c(CC(=O)OC)c4[nH]c(cc5nc(cc1[nH]2)C(C)=C5CC)c(C)c4C(=O)N[C@@H](CC(=O)O)C(=O)O)[C@@H](CCC(=O)OC)[C@@H]3C`, the Drug uptake result (in the data set with HEp-2 [1]; in [2]; in data set [3]; in [4]; in data set [8]) was “Active” in each case. Also, the pIC50 was 6.21 in the data set with HEp-2 [5] and 3.55 with HEp-2 [6]. The “Ratio IC50” value in the data set with HEp-2 [7] is 466.6.
In the case of `C=Cc1c(C)c2cc3nc(c(CC(=O)OC)c4[nH]c(cc5nc(cc1[nH]2)C(C)=C5CC)c(C)c4C(=O)NCCC(=O)N[C@@H](CC(=O)O)C(=O)O)[C@@H](CCC(=O)OC)[C@@H]3C`, the Drug uptake result was “Active” in the data set with HEp-2 [1]; “Active” in data set [2]; “Not Active” in data set [3]; “Active” in data set [4]; “Active” in data set [8]. For the same compound, the pIC50 is 6.09 with HEp-2 [5] and 3.42 with HEp-2 [6]. In the data set with HEp-2 [7], the “Ratio IC50” value turned out to be 468.2.
Consider `C=Cc1c(C)c2cc3nc(c(CC(=O)OC)c4[nH]c(cc5nc(cc1[nH]2)C(C)=C5CC)c(C)c4C(=O)NCCNC(=O)[C@@H](N)CCCCN)[C@@H](CCC(=O)OC)[C@@H]3C`, for which the Drug uptake result with HEp-2 [1] is given as “Active”; in [2] it was “Active”; in data set [3], “Not Active”; in data set [4] it was “Active”; in data set [8], “Active”. Further, the pIC50 is 5.87 in the data set with HEp-2 [5] and 3.57 with HEp-2 [6]. In addition, the “Ratio IC50” value in the data set on HEp-2 [7] is given as 200.3.
`C=Cc1c(C)c2cc3nc(c(CC(=O)O)c4[nH]c(cc5nc(cc1[nH]2)C(C)=C5CC)c(C)c4C(=O)O)[C@@H](CCC(=O)O)[C@@H]3C` [CHLORIN E6]: the Drug uptake entry was “Active” in the data set with HEp-2 [1]; “Not Active” in data set [2]; “Not Active” in data set [3]; “Active” in data set [4]; “Active” in data set [8]. In addition, the pIC50 is 4.68 with HEp-2 [5] and under 3.40 in the data set on HEp-2 [6]. Besides, the “Ratio IC50” value in the data set with HEp-2 [7] is listed as over 19.2.
